Rows were chosen to be rich in hits. Some 9.8% of all compounds tested hit in one or more screens of this group.
WT yeast gro inh – growth inhibition of WT strain, primary screen, mitochondrial fusion inhibitor project, WT and mutant strains, chemical genetic | mitochondrial fusion phenotypic screen | inhibition, % at 10 µM | actives 2.1% (n = 190,000) | AID 1362, 2008; in the data active means inhibition above about 58%; tested in S. cerevisiae
Rad51 HR inh – human RAD51 strand exchange inhibitors, primary screen, biochemical, fluorescence; actives 0.085% (n = 200,000); inhibition, % at 10 µM; DNA repair protein RAD51 homolog 1 (Homo sapiens), Q06609; hRad51 DNA strand exchange, fluorescence dequenching;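 active means inhibition above 40% at the single screening dose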;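 further: 0% = DMSO control wells and 100% = blanks with heterologous ssDNA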
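Test system: preformed human Rad51 ssDNA filaments. Compound dosing: single dose, 10 µM final compound. Incubation: filaments 15 min 37 °C, then compound 30 min. Technique: FRET fluorescence dequenching, excitation 485 nm, emission 520 nm. Read-out basis: percent inhibition from fluorescence, normalised to plate control and blank means. Benchmarks: plate controls and plate blanks.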
PMI act satM6P – human PMI activators, high substrate, primary screen, biochemical, fluorescence intensity, near-saturating mannose 6-phosphate | actives 0.34% (n = 190,000) | coupled PMI enzyme assay, resazurin fluorescence, 20 min; hits give high values; 1 = untreated enzyme, 0 = substrate-free blank | AID 1216, 2008 | Mannose-6-phosphate isomerase (Homo sapiens), P34949 | activation factor at 20 µM;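 active means activation factor of 2 or more at 20 µM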
Target sequence (P34949 whole entry, looked up): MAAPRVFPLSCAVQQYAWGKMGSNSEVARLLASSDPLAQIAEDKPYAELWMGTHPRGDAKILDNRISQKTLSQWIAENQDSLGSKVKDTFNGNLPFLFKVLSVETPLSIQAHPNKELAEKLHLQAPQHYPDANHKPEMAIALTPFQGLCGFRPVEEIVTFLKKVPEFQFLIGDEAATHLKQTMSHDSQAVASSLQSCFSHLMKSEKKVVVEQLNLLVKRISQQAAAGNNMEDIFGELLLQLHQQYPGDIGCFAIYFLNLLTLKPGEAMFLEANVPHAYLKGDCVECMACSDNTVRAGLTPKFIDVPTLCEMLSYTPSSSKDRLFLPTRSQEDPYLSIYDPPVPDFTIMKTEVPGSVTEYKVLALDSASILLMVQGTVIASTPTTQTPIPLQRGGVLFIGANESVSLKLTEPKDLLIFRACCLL
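Technique: Diaphorase-driven resazurin-to-resorufin fluorescence, excitation 544, emission 590 nm | Assay system: Human PMI in coupled enzyme assay | Times: Enzyme reaction with compound 20 min at room temperature | Medium: HEPES-buffered pH 7.4 with magnesium and detergent | Reagent: Mannose-6-phosphate 1.0 mM (near-saturating) plus 0.22 mM NADP+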
Calpain2 inh – inhibitors of pig calpain II, primary screen, biochemical, fluorogenic peptide substrate, 1536-well; purified calpain II, 30 min; inhibition, % at 16 µM; actives 0.37% (n = 220,000); AID 1236, 2008;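 active means inhibition above about 50%, limit read from the data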
L major viab – Leishmania major promastigote growth inhibition, primary screen; Leishmania major promastigotes, resazurin fluorescence viability; inhibition, % at 10 µM; actives 9% (n = 200,000); in the data active means inhibition above about 50%;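 further: promastigotes grown with compound for 44 hours at 28 °C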
PMI activator – activators of human PMI, primary screen, biochemical, fluorescence intensity, near-Km mannose 6-phosphate; actives 0.005% (n = 190,000); purified human PMI, coupled resazurin fluorescence, 20 min; hits give high values; 1 = vehicle control, 0 substrate-free wells; activation factor at 20 µM; AID 1214, 2008; Mannose-6-phosphate isomerase (Homo sapiens), P34949;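 active means activation factor of 2 or more at 20 µM, relative to plate controls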
Numbers without * were called inactive; · = no result shown.

SMILES	WT yeast gro inh	Rad51 HR inh	PMI act satM6P	Calpain2 inh	L major viab	PMI activator
Cc1cccc(N(CC(=O)NCCSCc2ccco2)S(=O)(=O)c2ccccc2)c1	13	4	0.9	9	61*	0.9
Fc1ccc(-c2csc3ncnc(N4CCc5ccccc5C4)c23)cc1	66*	5	1	10	67*	1
CCC(=O)Nc1ccc(-c2nnc(SCc3ccc(C(=O)Nc4nccs4)cc3)n2CC)cc1	60*	2	0.9	-31	-2	1
O=C1NC(c2ccccc2)Nc2c1sc(=S)n2-c1ccccc1 (stereo not drawn)	9	-7	2.2*	4	16	1.7
CCOC(=O)C1(Cc2ccccc2Cl)CCN(C(=O)CN2CCOC2=O)CC1	4	·	0.9	-11	-5	0.9
CCOc1ccccc1NC(=O)COC(=O)c1cc[n+]([O-])cc1	·	29	·	15	·	·
CC(=O)/C(=C/Nc1ccc(Oc2ccccc2)cc1)c1ccccc1	61*	9	0.9	23	-6	0.9
CCNS(=O)(=O)c1ccc2nc(NC(=O)/C=C/c3cc(OC)c(OC)c(OC)c3)sc2c1	-12	5	1.1	-184	52*	1
Cc1ccc(/C=N\Nc2nc3ccc(Cl)cc3[nH]2)o1	20	-4	0.9	14	99*	0.9
Cc1cccn2c(/C=N/OCc3cccc(F)c3)c(-c3ccc(Cl)cc3)nc12	36	-6	1	-42	56*	1
O=c1[nH]c(SCc2ccc(Cl)cc2)nc2ccccc12	16	-26	1.1	-22	-4	1
O=C(COc1ccc(Cl)cc1Cl)NCCC1=CCCCC1	66*	-3	0.8	-1	-4	0.8
CCc1ccc(OCC2c3cc(OC)c(OC)cc3CCN2C(=S)NCCOC)cc1 (stereo not drawn)	32	7	0.9	0	19	0.8
COc1cccc(NC(=O)COC(=O)c2c3c(nc4ccccc24)CCC(C)C3)c1 (stereo not drawn)	-31	-5	0.9	-12	54*	0.8
N#CCCn1cc(C(=O)Nc2ccc([N+](=O)[O-])cc2)c(-c2cc3ccccc3o2)n1	-6	-44	1	-15	2	1
O=C1C2C3C=CC(C3)C2C(=O)N1CCC(=O)N1CCc2ccccc21 (stereo not drawn)	-14	5	1	-9	-1	1
Cc1ccc(SCc2cn3cccnc3n2)cc1	32	-12	0.9	-5	-8	0.9
O=C(NCCc1nnc2ccc(NCc3ccc(Cl)cc3)nn12)c1ccccc1	2	0	1	57*	-11	1
CN(C(=O)c1ccc2c(Cl)c3c(nc2c1)CCC3)c1ccccc1	37	-3	0.9	29	8	0.9
C/C=C1\C(OC2OC(CO)C(O)C(O)C2O)OC=C(C(=O)OC)C1CC(=O)OCC1C(C)C(OC(=O)CC2C(C(=O)OC)=COC(OC3OC(CO)C(O)C(O)C3O)/C2=C\C)CC1C(CO)CO (stereo not drawn)	6	2	0.7	10	-12	0.9
CC1CCN(S(=O)(=O)c2ccc(S(=O)(=O)N3CCC4(CC3)OCCO4)cc2)CC1	-9	-45	1.1	-12	6	1.1
CN1C(=O)C(O)(CC(=O)c2ccccc2O)c2cc(Br)ccc21 (stereo not drawn)	13	9	0.8	-4	1	0.8
CC1(C)CC(N2CCN(c3ccccc3)CC2)=CC(=[N+]2CCCC2)C1	6	-8	1.2	26	99*	1.2
O=C(OCC1COc2ccccc2O1)c1c(F)cccc1F (stereo not drawn)	1	5	0.9	31	-1	0.9
COC(=O)Cc1c(C(=O)OC)nnn1-c1ccc(OC(F)(F)F)cc1	14	-1	1	39	-7	1.1
SMILES	WT yeast gro inh	Rad51 HR inh	PMI act satM6P	Calpain2 inh	L major viab	PMI activator
Clc1ccc(Cl)c(OCCCCNCc2ccccc2)c1	47	-3	1.1	-14	98*	1
Cc1ccccc1N1CCN(C(=O)c2ccc(Oc3ccc(C(F)(F)F)cn3)cc2)CC1	75*	4	0.8	-22	-2	0.8
COc1ccc2ccc3c(c2c1)N=CC1(O3)N(C)c2ccccc2C1(C)C (stereo not drawn)	78*	-3	0.4	3	24	0.7
COc1cc(CNCCN2CCOCC2)ccc1OCc1ccc(Cl)cc1Cl	-7	6	1.1	-18	100*	1
CC(C)(C)OC(=O)NCCCC1=CC2=CC(=O)C(C)(O)C(=O)C2=CO1 (stereo not drawn)	·	-17	·	·	·	·
COc1ccc(OCCC(=O)NCCN2CCOCC2)cc1	-10	-14	1.1	14	-1	1.1
CC(C)C(C(=O)O)N1CCS(=O)(=O)CC1 (stereo not drawn)	3	1	1	-34	-7	1.1
CN(Cc1ccccc1)S(=O)(=O)c1ccc2[nH]cc(C(=O)NCC3CCCO3)c(=O)c2c1 (stereo not drawn)	-13	·	1.2	-60	99*	1.1
COc1ccc(S(=O)(=O)Oc2ccc3ccccc3c2)cc1	60*	13	0.9	12	48	0.9
CCCCCNC(=O)C1CC(=O)OC12CCCCC2 (stereo not drawn)	7	3	1	-38	-6	1
CC(C)Cn1c(N)c(-c2nc(C(C)C)c(C(=O)c3ccccc3F)s2)c(=O)n(C)c1=O	3	-2	1	22	-2	1
COc1cc(/C=N/Nc2nc(Nc3ccccc3)nc(-n3nc(C)cc3C)n2)cc(OC)c1OC	2	3	1.1	-161	100*	1.1
COc1cc(/C=N/NC(=O)COc2cccc(F)c2)ccc1OS(=O)(=O)c1ccc(C)cc1	-2	5	0.9	46	99*	0.9
CC(=O)Nc1ccc(NC(=O)COC(=O)c2ccccn2)cc1	-3	14	0.9	4	-4	1
C=C1CCN([C@H](C(=O)NCc2ccco2)C(C)C)S(=O)(=O)c2ccccc21	·	-6	·	-8	·	·
CCO[C@H]1OC(C(=O)N2CCN(Cc3ccc4c(c3)OCO4)CC2)=C[C@@H](C2CC2)[C@@H]1CCCO	8	-6	1.1	9	77*	1
COc1ccc(C(C(=O)NC(C)(C)C)N(Cc2ccco2)C(=O)CCC(=O)Nc2cc(C)on2)cc1 (stereo not drawn)	5	-4	1	25	87*	1
Cc1ccc(CN2CCCC(CO)(Cc3ccccc3C)C2)s1 (stereo not drawn)	15	·	0.9	9	66*	0.9
COc1ccc(O)c(/C=N/Nc2nc(Nc3ccccc3)nc(-n3nc(C)cc3C)n2)c1	16	13	0.9	-144	101*	0.9
Cc1ccccc1/C(N)=N/OC(=O)N1c2ccccc2Sc2ccccc21	83*	·	0.8	-34	93*	0.8
CCNC(=S)N(Cc1cc2c(C)ccc(C)c2[nH]c1=O)C1CCCC1	-9	25	0.9	-30	67*	0.9
CN(c1ccc(C(=O)NC2CC2)cc1)S(=O)(=O)c1ccccc1	11	2	1	0	-4	1
